Hits are enriched below; roughly 2.8% of the tested compounds scored in any of these assays.
PAFAH2 FP inh – PAFAH2 (human) inhibition; recombinant PAFAH2, FP-rhodamine activity probe, fluorescence polarization; inhibition, % at 3.39 µM; 340,000 compounds, 0.99% hits; AID 492956;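 active = inhibition above the mean over all tested compounds plus 3 SD, cut at about 30% in these data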;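 note: inhibitors block probe labeling of enzyme so polarization drops; 0% = enzyme with DMSO and 100% = wells lacking PAFAH2 protein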
mABHD4 FP – inhibitors of mouse ABHD4; purified mABHD4, FP-Rh probe fluorescence polarization; inhibition, % at 8.92 µM; 370,000 compounds, 0.54% hits; AID 720543;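 active = inhibition exceeding the mean over every tested compound plus 3 SD, cut at about 30% in these data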;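 note: 0% = plate median of compound wells and 100% = S159A mutant with DMSO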
Target sequence (Q8VD66 whole entry, looked up): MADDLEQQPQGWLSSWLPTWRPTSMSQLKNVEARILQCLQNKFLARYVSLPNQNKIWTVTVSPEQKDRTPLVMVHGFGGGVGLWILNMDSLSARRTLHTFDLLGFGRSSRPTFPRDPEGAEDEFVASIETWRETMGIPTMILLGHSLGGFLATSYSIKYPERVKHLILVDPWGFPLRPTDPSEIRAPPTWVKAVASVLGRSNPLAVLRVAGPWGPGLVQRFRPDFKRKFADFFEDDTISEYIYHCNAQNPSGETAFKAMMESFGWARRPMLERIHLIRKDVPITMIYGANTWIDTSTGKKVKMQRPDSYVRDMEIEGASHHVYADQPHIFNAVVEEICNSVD
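Test system: mABHD4 protein | Buffer or medium: HEPES pH 7.0 buffer, 150 mM NaCl, 0.01% Pluronic F-127 | Probe or stimulus: FP-Rh fluorescent activity-based probe, added after compound pre-incubation | Timing: Pre-incubation 45 min, probe exposure 60 min, at 25 °C | Technique: Fluorescence polarization, excitation 525 nm, emission 598 nm, BODIPY TMR filters | Repeats: Single well per compound (singlicate)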
PAFAH1B3 FP inh – PAFAH1B3 (human) inhibition | inhibition, % at 3.39 µM | 340,000 compounds, 0.28% hits | recombinant PAFAH1B3, FP-rhodamine probe, fluorescence polarization;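 active = inhibition above the screen-wide average of all tested compounds plus 3 SD, cut at about 25% in these data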;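 note: 0% = enzyme with DMSO only and 100% = wells lacking PAFAH1B3 protein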
HTRA1 inhibitor – blocks human HTRA1 serine peptidase | 340,000 compounds, 0.5% hits | AID 504803 | recombinant HTRA1, FP-rhodamine activity-based probe, fluorescence polarization | Q92743 | inhibition, % at 5.96 µM; in the data active = inhibition above about 36%;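 note: 0% = enzyme with DMSO and 100% = wells lacking enzyme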
pPAFAH inh – pPAFAH (human) enzyme inhibition. Q13093. recombinant pPAFAH, FP-rhodamine probe fluorescence polarization. inhibition, % at 3.39 µM. 330,000 compounds, 1.5% hits. AID 463082;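 active = inhibition above the mean inhibition across the screen plus 3 SD, cut at about 25% in these data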;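 note: inhibitors block binding of the rhodamine activity-based probe so polarization drops; 0% = enzyme with DMSO and 100% = wells lacking pPAFAH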
PAFAH1B2 FP inh – blocks human PAF acetylhydrolase 1b catalytic subunit 2; recombinant PAFAH1B2, FP-rhodamine activity probe, fluorescence polarization; inhibition, % at 3.39 µM; 340,000 compounds, 1.2% hits; AID 492953;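 active = inhibition above the mean of all tested compounds plus 3 SD, cut at about 24% in these data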;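 note: 0% = enzyme with DMSO and 100% = wells lacking PAFAH1B2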
pPAFAH FP conf – pPAFAH (human) inhibition, confirmed. shares compounds with pPAFAH inh. recombinant pPAFAH, FP-Rh probe fluorescence polarization. inhibition, % at 3.39 µM. 2,300 compounds, 72% hits;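 active = mean inhibition of the triplicate above the hit cutoff set for the earlier primary screen, cut at about 25% in these data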;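 note: 0% = enzyme with DMSO and 100% = wells lacking pPAFAH enzyme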
* marks the source's active call; other numbers are inactive results; · = no result shown.

SMILES	PAFAH2 FP inh	mABHD4 FP	PAFAH1B3 FP inh	HTRA1 inhibitor	pPAFAH inh	PAFAH1B2 FP inh	others
O=c1[nH]c(=S)n(CCC2=CCCCC2)c(O)c1/C=N/Nc1ccccc1	9	4	2	0	17	35*
CC(C)(C#CC(=O)O)OOC(c1ccccc1)(c1ccccc1)c1ccccc1	5	-7	14	-26	31*	9
Cc1ccc(S(=O)(=O)N2CCN(C(=O)COC(=O)Cc3ccccc3)CC2)c(C)c1	24	-1	1	-11	31*	7
Clc1cc(Cl)cc(CN2Cc3cc(Br)ccc3-n3nncc3C2)c1	·	-11	·	·	·	·
CC(C)c1ccc(N2C(=O)NC(=O)/C(=C\C=C\c3ccco3)C2=O)cc1	·	-3	·	·	29*	·
N#CC1c2ccccc2-n2nncc2CN1C(=O)c1ccc([N+](=O)[O-])o1 (stereo not given)	·	6	·	·	·	·
Cn1cccc1/C=C1\C(=O)NC(=O)N(CCC2=CCCCC2)C1=O	26	5	1	-3	·	4
Cc1ccc(OCCOc2cccc(C=C3C(=O)NC(=O)NC3=O)c2)cc1	1	-11	1	-36	4	39*
CC1CCC(C)(NS(=O)(=O)OCC(Cl)(Cl)Cl)CC1 (stereo not given)	9	-4	7	-16	33*	45*
CC(C)n1c(O)c(C2c3cc(Cl)ccc3Oc3[nH]c(=O)n(C(C)C)c(=O)c32)c(=O)[nH]c1=O (stereo not given)	-1	·	3	-4	·	39*
CCOC(=O)CNC(=O)N1Cc2cc(Br)ccc2-n2nncc2C1	·	2	·	·	·	·
COc1ccc(CCNCC2CCCO2)cc1 (stereo not given)	-2	7	3	-3	-4	4
COP(=O)(OC)OC=C(Cl)Cl	·	11	·	·	·	·
O=C(CN1C(=O)CN=C(c2ccccc2)c2cc(Cl)ccc21)NC1CCCCC1	·	1	·	·	·	·
COC(=O)C1=C(c2ccc(OC(F)(F)F)cc2)C[C@@H]2CC[C@H]1N2C(=O)NCCc1ccccc1	-2	14	6	-16	30*	3
CCN(CC)c1ccc(/C=C2/C(=O)NC(=O)N(Cc3ccco3)C2=O)cc1	7	-71	-11	-17	10	0
CC(=O)Nc1ccc(C(c2c(O)c3ccccc3oc2=O)c2c(C)n(C)n(-c3ccccc3)c2=O)cc1 (stereo not given)	-3	-3	-1	3	1	0
O=c1[nH]c(=O)n(-c2cccc(F)c2)c(O)c1/C=C1\C=Nc2ccccc21	-4	-2	20	7	3	25*
Cc1ccc(OC(=O)N(C)C[C@H]2OCc3cnnn3CCCC(=O)N([C@H](C)CO)C[C@H]2C)cc1	·	-4	·	·	·	·
O=C1NC(=S)NC(=O)C1=Cc1ccc2c(c1)CCN2CCCCl	·	·	·	·	29*	·
CCOC(=O)c1ccc2[nH]c(-c3ccc(S(=O)(=O)F)cc3)cc(=O)c2c1	8	-12	8	13	28*	8
Cc1cc(C)cc(N2C(=O)NC(=O)/C(=C\c3cccn3-c3ccc(Cl)cc3)C2=O)c1	39*	-5	-2	0	6	43*
CCOP(=O)(C#CC(C)(C)C)C(C)(O)c1ccccc1 (stereo not given)	1	0	3	7	2	5
CC(C)OC(=O)c1c(N)n(CC2CCCO2)c2nc3ccccc3nc12 (stereo not given)	-3	-8	-3	2	2	-2
Brc1csc(N2CCNCC2)n1	·	-5	·	·	·	·
Cc1ccc(/C=C2/C(=O)NC(=O)N(CCc3ccc(F)cc3)C2=O)o1	7	2	2	-12	0	10
O=C1CC[C@@]2(O)[C@H]3Cc4ccc(O)c5c4[C@@]2(CCN3CC2CC2)C1O5 (stereo not given in full)	·	1	·	·	·	·
O=C(Cn1ncc2c3ccccc3n(Cc3cccc(Cl)c3)c2c1=O)N1CCC2(CC1)OCCO2	19	-28	14	-19	40*	5	pPAFAH FP conf=37*
